For test [1], the species on record is Homo sapiens. Put plainly: Activation of purified human antithrombin-high affinity heparin interaction assessed as antithrombin-mediated inhibition of factor 10a by measuring as second order association rate constant for chromogenic substrate hydrolysis at 1 uM by microplate reader based assay.
Test [2] can be described thus: Binding affinity to purified human antithrombin at 128 uM by isothermal titration calorimetry. A general note: ITC needs no label: the signal is the heat of the interaction.
Test [3] is filed under the species Homo sapiens. The experiment in a line: Activation of purified human antithrombin-mediated inhibition of thrombin assessed as second order association rate constant for chromogenic substrate hydrolysis by microplate reader based assay.
Test [4] is filed under the species Homo sapiens. Put plainly: Activation of citrullinated human antithrombin-mediated inhibition of factor 10a assessed as chromogenic substrate hydrolysis at 14.8 uM in presence of rabbit skeletal muscle […]. Also on record: scale not given: the % may be the effect or the level left. Put shortly: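 Plasma-purified antithrombin (1 mg/mL) incubated with rabbit skeletal muscle PAD IV (50:1 molar ratio antithrombin/PAD) ± 14.8 μM compound in 100 mM Tris-HCl, 5 mM CaCl2, pH 7.4, 37 °C, 15 min; stopped with 50 mM EDTA. Residual anti-FXa activity by chromogenic assay with heparin, bovine FXa, S-2765, A405. Two experiments in triplicate, % of antithrombin alone.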

Test [5] is filed under the species Homo sapiens. Put plainly: Activation of antithrombin L99F mutant in type 2 antithrombin deficiency patient plasma assessed as inhibition of S-2238 hydrolysis at 148 uM incubated for 5 mins in presence of mouse Py-4-1 cells (reference value: 33.22 +/- 2.93%). It is filed as cell-free. Also on record: scale not given: the % may be the effect or the level left.
The species named for test [6] is Homo sapiens. Put plainly: Activation of purified human antithrombin-low affinity heparin interaction assessed as antithrombin-mediated inhibition of thrombin by measuring as second order association rate constant for chromogenic substrate hydrolysis at 1 uM by microplate reader based assay.
The target of test [7] is T1, Antithrombin (Homo sapiens) (UniProt Q15950).
T1 sequence (whole entry): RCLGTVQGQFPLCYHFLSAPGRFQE
The experiment in a line: Activation of purified human antithrombin-unfractionated heparin assessed as change in antithrombin intrinsic fluorescence at 37 uM by fluorescence spectrophotometry relative to untreated heparin control. Put shortly: (§1)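 Antithrombin intrinsic fluorescence emission at 340 nm titrated with UFH (alone or after antithrombin preincubation with 37 μM compound) at room temperature, I = 0.15, 20 mM NaPO4, 100 mM NaCl, 0.1 mM EDTA, 0.1% PEG 8000, pH 7.4. Each point averaged from 100 readings at 1 s intervals; Kd obtained by data fitting.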

Test [8] can be described thus: Activation of purified human antithrombin-unfractionated heparin interaction assessed as change in antithrombin intrinsic fluorescence by fluorescence spectrophotometry. In short, it runs like this: as §1
Test [9] is filed under the species Homo sapiens. The experiment in a line: Activation of antithrombin L99F mutant in type 2 antithrombin deficiency patient plasma assessed as inhibition of S-2238 hydrolysis at 148 uM incubated for 5 mins in presence of 1 uM unfractionated heparin (reference value: 33.22 +/- 2.93%). It is filed as cell-free. Also on record: scale not given: the % may be the effect or the level left.

The species named for test [10] is Homo sapiens. The experiment in a line: Induction of conformational changes in purified human antithrombin assessed as induction of antithrombin polymer formation up to 14.8 uM at 37 or 42 degC incubated for 2 days in absence of urea by native PAGE. In short, it runs like this: (§2)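 Antithrombin incubated with compound up to 14.8 μM at 37 or 42 °C for 2 days; latent form and polymers assessed by immunoelectrophoresis on 8% (w/v) nondenaturing PAGE with or without 7 M urea.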

Test [11] is filed under the species Homo sapiens. Put plainly: Induction of conformational changes in purified human antithrombin assessed as induction of transition latent conformation up to 14.8 uM at 37 or 42 degC incubated for 2 days in absence of urea by native PAGE. In short, it runs like this:
as §2

For test [12], the species on record is Homo sapiens. Put plainly: Activation of antithrombin in healthy human plasma assessed as inhibition of S-2238 hydrolysis at 148 uM incubated for 5 mins in presence of 1 uM unfractionated heparin. Format: cell-free. Also on record: scale not given: the % may be the effect or the level left.
For test [13], the species on record is Homo sapiens. The experiment in a line: Induction of conformational changes in purified human antithrombin assessed as induction of antithrombin polymer formation up to 14.8 uM at 37 or 42 degC incubated for 2 days in presence of urea by native PAGE. Put shortly: as §2
For test [14], the species on record is Homo sapiens. The experiment in a line: Activation of purified human antithrombin-low affinity heparin interaction assessed as antithrombin-mediated inhibition of factor 10a by measuring as second order association rate constant for chromogenic substrate hydrolysis at 1 uM by microplate reader based assay.
The species named for test [15] is Homo sapiens. Put plainly: Activation of antithrombin in healthy human plasma assessed as inhibition of S-2238 hydrolysis at 148 uM incubated for 5 mins in presence of mouse Py-4-1 cells. Format: cell-free. Also on record: scale not given: the % may be the effect or the level left.
For test [16], the species on record is Homo sapiens. The experiment in a line: Induction of conformational changes in purified human antithrombin assessed as induction of transition latent conformation up to 14.8 uM at 37 or 42 degC incubated for 2 days in presence of urea by native PAGE. Put shortly: as §2
The species named for test [17] is Homo sapiens. The experiment in a line: Activation of purified human antithrombin-high affinity heparin interaction assessed as antithrombin-mediated inhibition of thrombin by measuring as second order association rate constant for chromogenic substrate hydrolysis at 1 uM by microplate reader based assay.
Test [18] is filed under the species Homo sapiens. Put plainly: Activation of purified human antithrombin-mediated inhibition of factor 10a assessed as second order association rate constant for chromogenic substrate hydrolysis by microplate reader based assay.
Test [19] in a line: Binding affinity to purified human antithrombin at 64 uM by isothermal titration calorimetry.
A short description of test [20]: Binding affinity to purified human antithrombin at 64 uM in presence of 37 uM d-myo-inositol 3,4,5,6-tetrakisphosphate by isothermal titration calorimetry.

Results on two compounds are retold here after ChEMBL document CHEMBL2163224, “In silico discovery of a compound with nanomolar affinity to antithrombin causing partial activation and increased heparin affinity” (J Med Chem, 2012).

Active and inactive are the calls of the source. The calls are words filed in the database; no cut-off is given here.

One may read the Kd as the concentration at which binding is half-saturated. Regarding `O=P(O)(O)O[C@@H]1[C@@H](OP(=O)(O)O)[C@H](OP(=O)(O)O)[C@@H](O)[C@@H](O)[C@H]1OP(=O)(O)O`, the K in the test listed under Homo sapiens [1] is 2.28e+06 M⁻¹ s⁻¹; in the test filed under Homo sapiens [3] it was 23000 M⁻¹ s⁻¹; in the test filed under Homo sapiens [6], 683000 M⁻¹ s⁻¹; in the test filed under Homo sapiens [14], 87000 M⁻¹ s⁻¹; in the test listed under Homo sapiens [17], 3.28e+06 M⁻¹ s⁻¹; in the test listed under Homo sapiens [18], 12000 M⁻¹ s⁻¹. Moreover, the dissociation constant Kd in test [2] and in test [8] was 45 nM each time. Further, the Activity in the test filed under Homo sapiens [4] is 30%; in the test listed under Homo sapiens [5] it was 37.2%; in the test filed under Homo sapiens [9], 40%; in the test filed under Homo sapiens [12] it was 97.3%; in the test filed under Homo sapiens [15], 101%. Further, the fold change (FC) in test [7] came to 2.3. Moreover, the outcome in the test listed under Homo sapiens [10], in the test listed under Homo sapiens [11], in the test filed under Homo sapiens [13] and in the test filed under Homo sapiens [16] was inactive.
With `CO[C@H]1O[C@H](COS(=O)(=O)O)[C@@H](O[C@@H]2O[C@@H](C(=O)O)[C@@H](O[C@H]3O[C@H](COS(=O)(=O)O)[C@@H](O[C@@H]4O[C@H](C(=O)O)[C@@H](O[C@H]5O[C@H](COS(=O)(=O)O)[C@@H](O)[C@H](O)[C@H]5NS(=O)(=O)O)[C@H](O)[C@H]4O)[C@H](OS(=O)(=O)O)[C@H]3NS(=O)(=O)O)[C@H](O)[C@H]2OS(=O)(=O)O)[C@H](O)[C@H]1NS(=O)(=O)O` [FONDAPARINUX SODIUM], the equilibrium dissociation constant (Kd) in test [19] is 273 nM; in [20] it was 18.8 nM.
